The test system of test [1] is MIA PaCa-2. In words: Cytotoxicity against multidrug-resistant human MIAPaCa2 cells assessed as cell viability after 48 hrs by MTT assay. It is filed as functional, cell-based. Summed up: (§1)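 Cells left untreated or incubated with compound over 50 nM to 200 μM for 48 h. Viability read by MTT. Values are mean SE of three independent experiments, and IC50 is taken from the dose-response curves.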
Background: Formazan colour is commonly taken as a measure of viable cells.

In test [2] the test system is MIA PaCa-2. The test can be described thus: Cytotoxicity against multidrug-resistant human MIAPaCa2 cells assessed as cell viability at 50 uM after 48 hrs by MTT assay. It is filed as functional, cell-based. Summed up:
(§2)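 Cells left untreated or incubated at 50 μM for 48 h, with gemcitabine 50 μM as reference. Viability read by MTT.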

Test [3] relates to MIA PaCa-2. The test can be described thus: Induction of apoptosis in multidrug-resistant human MIAPaCa2 cells assessed as increase in caspase-3/7 activity after 48 hrs by caspase-Glo 3/7 assay. In kind it is functional, cell-based. Summed up:
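MiaPaCa-2 cells treated 48 h, with untreated and gemcitabine references. Caspase-3/7 activity measured. Run in triplicate.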

The subject of test [4] is Dendritic cell. In words: Immunostimulatory activity against TLR3-deficient C57BL/6 mouse bone marrow dendritic cells assessed as increase in IL-12p40 level at 3 to 10 uM after 24 hrs by ELISA. It is filed as functional, cell-based. In outline: (§3)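 Bone marrow dendritic cells from wild-type, TLR3−/−, TLR7−/− and TLR9−/− mice, left untreated or stimulated with different doses for 24 h. IL-12p40 protein in culture supernatants measured by ELISA.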
On the technique in general: In an ELISA, binding on a coated surface is turned into a signal by an enzyme label.

The target in test [5] is T1, Toll-like receptor 7 (Mus musculus) (UniProt P58681).
T1 sequence (whole entry): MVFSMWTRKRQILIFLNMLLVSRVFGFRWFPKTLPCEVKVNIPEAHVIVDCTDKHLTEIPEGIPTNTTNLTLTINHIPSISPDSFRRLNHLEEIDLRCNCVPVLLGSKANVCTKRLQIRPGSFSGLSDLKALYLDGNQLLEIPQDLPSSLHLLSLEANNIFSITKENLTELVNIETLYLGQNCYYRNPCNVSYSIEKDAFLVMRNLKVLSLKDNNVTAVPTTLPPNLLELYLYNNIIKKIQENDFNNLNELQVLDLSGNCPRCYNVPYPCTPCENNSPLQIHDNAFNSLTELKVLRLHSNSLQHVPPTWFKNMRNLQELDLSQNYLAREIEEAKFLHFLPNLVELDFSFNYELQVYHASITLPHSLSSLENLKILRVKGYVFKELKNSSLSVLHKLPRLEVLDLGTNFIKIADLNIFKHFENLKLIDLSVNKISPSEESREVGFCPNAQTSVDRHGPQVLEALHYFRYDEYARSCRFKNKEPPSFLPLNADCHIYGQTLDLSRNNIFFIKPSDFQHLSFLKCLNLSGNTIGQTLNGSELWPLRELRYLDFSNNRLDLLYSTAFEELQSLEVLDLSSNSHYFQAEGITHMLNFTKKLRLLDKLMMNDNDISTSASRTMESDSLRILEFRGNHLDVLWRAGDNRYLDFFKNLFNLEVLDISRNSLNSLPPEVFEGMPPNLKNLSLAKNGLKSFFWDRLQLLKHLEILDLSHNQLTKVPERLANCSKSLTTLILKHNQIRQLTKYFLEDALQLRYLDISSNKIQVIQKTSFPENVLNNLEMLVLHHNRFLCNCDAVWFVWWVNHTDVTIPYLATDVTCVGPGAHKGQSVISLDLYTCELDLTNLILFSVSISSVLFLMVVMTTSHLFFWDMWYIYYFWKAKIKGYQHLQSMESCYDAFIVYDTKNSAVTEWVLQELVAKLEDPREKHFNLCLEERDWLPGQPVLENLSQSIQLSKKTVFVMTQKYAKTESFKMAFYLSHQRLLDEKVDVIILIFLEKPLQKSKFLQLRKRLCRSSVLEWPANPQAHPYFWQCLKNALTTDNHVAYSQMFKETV
In words: Activation of TLR7 in C57BL/6 mouse bone marrow dendritic cells assessed as increase of IL6 production after 24 hrs by ELISA. In kind it is cell-based. In outline: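 Bone marrow dendritic cells from wild-type mice, left untreated or stimulated with two doses for 24 h. IL-6 in culture supernatants measured by ELISA. Mean SD of four mice per group.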

Test [6] relates to MIA PaCa-2. In words: Induction of apoptosis in multidrug-resistant human MIAPaCa2 cells assessed as late apoptotic cells after 48 hrs using AnnexinV-FITC conjugated 7- AAD staining by flow cytometry (reference value: 0.21%). In kind it is functional.
The test system of test [7] is PANC-1. In words: Cytotoxicity against human PANC1 cells assessed as cell viability at 50 uM after 48 hrs by MTT assay. In kind it is functional, cell-based. Summed up: as §2
Test [8] deals with MIA PaCa-2. The test can be described thus: Induction of apoptosis in multidrug-resistant human MIAPaCa2 cells assessed as necrotic cells after 48 hrs using AnnexinV-FITC conjugated 7- AAD staining by flow cytometry (reference value: 0.17%). It is filed as functional.
In test [9] the test system is Dendritic cell. In words: Immunostimulatory activity against TLR9-deficient C57BL/6 mouse bone marrow dendritic cells assessed as increase in IL-12p40 level at 3 to 10 uM after 24 hrs by ELISA. It is filed as functional, cell-based. In outline:
as §3

Test [10] deals with Dendritic cell. The test can be described thus: Immunostimulatory activity against TLR7-deficient C57BL/6 mouse bone marrow dendritic cells assessed as increase in IL-12p40 level at 10 uM after 24 hrs by ELISA. It is filed as functional, cell-based. Summed up:
as §3

Test [11] deals with PANC-1. The test can be described thus: Cytotoxicity against human PANC1 cells assessed as cell viability after 48 hrs by MTT assay. In kind it is functional, cell-based. In outline:
as §1

Test [12] concerns Capan-2. The test can be described thus: Cytotoxicity against human Capan2 cells assessed as cell viability at 50 uM after 48 hrs by MTT assay. In kind it is functional, cell-based. Summed up:
as §2

In test [13] the test system is PC-3. The test can be described thus: Cytotoxicity against human PC3 cells assessed as cell viability at 50 uM after 48 hrs by MTT assay. It is filed as functional, cell-based. In outline: as §2
Test [14] has as its system MCF7. The test can be described thus: Cytotoxicity against human MCF7 cells assessed as cell viability at 50 uM after 48 hrs by MTT assay. It is filed as functional, cell-based. In outline: as §2
The subject of test [15] is MIA PaCa-2. The test can be described thus: Induction of apoptosis in multidrug-resistant human MIAPaCa2 cells assessed as early apoptotic cells after 48 hrs using AnnexinV-FITC conjugated 7- AAD staining by flow cytometry (reference value: 2.54%). It is filed as functional. For orientation: A flow cytometer gives signals particle by particle.
In test [16] the test system is Dendritic cell. The test can be described thus: Immunostimulatory activity against wild type C57BL/6 mouse bone marrow dendritic cells assessed as increase in IL-12p40 level at 3 to 10 uM after 24 hrs by ELISA. It is filed as functional, cell-based. Summed up:
as §3

The subject of test [17] is Capan-2. In words: Cytotoxicity against human Capan2 cells assessed as cell viability after 48 hrs by MTT assay. It is filed as functional, cell-based. Summed up: as §1
Test [18] deals with MIA PaCa-2. In words: Cell cycle arrest in multidrug-resistant human MIAPaCa2 cells assessed as accumulation at sub-G0/G1 phase after 48 hrs by propidium iodide staining based FACS flow cytometry (reference value: 1.17%). It is filed as functional.
Test [19] deals with MCF7. The test can be described thus: Cytotoxicity against human MCF7 cells assessed as cell viability after 48 hrs by MTT assay. In kind it is functional, cell-based. In outline: as §1
For test [20], the system named is MIA PaCa-2. In words: Induction of apoptosis in multidrug-resistant human MIAPaCa2 cells assessed as increase in DNA/histone nucleosome release after 48 hrs by ELISA relative to control. In kind it is functional. Summed up:
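MiaPaCa-2 cells treated 48 h, with untreated and gemcitabine references. Cytoplasmic DNA/histone nucleosome release detected by ELISA and compared with untreated cells. Run in triplicate.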

In test [21] the test system is HeLa. The test can be described thus: Cytotoxicity against human HeLa cells assessed as cell viability after 48 hrs by MTT assay. It is filed as functional, cell-based. Summed up:
as §1

Test [22] relates to PC-3. In words: Cytotoxicity against human PC3 cells assessed as cell viability after 48 hrs by MTT assay. It is filed as functional, cell-based. In outline: as §1
Test [23] concerns HeLa. In words: Cytotoxicity against human HeLa cells assessed as cell viability at 50 uM after 48 hrs by MTT assay. It is filed as functional, cell-based. Summed up:
as §2

The values below come from ChEMBL document CHEMBL2146475, “A novel bitriazolyl acyclonucleoside endowed with dual antiproliferative and immunomodulatory activity” (J Med Chem, 2012).

For orientation: IC50 means the concentration that gives 50% inhibition.

Active and inactive are the calls of the source. The calls are words filed in the database; no cut-off is given here.

As for `COC(=O)c1nc(-c2cn(Cc3ccc4ccc5cccc6ccc3c4c56)nn2)n([C@@H]2O[C@H](COC(C)=O)[C@@H](OC(C)=O)[C@H]2OC(C)=O)n1`, the outcome in the test on MIA PaCa-2 [1] was inactive.

On to `COC(=O)c1nc(C#Cc2ccc3ccc4cccc5ccc2c3c45)n(COCCOC(C)=O)n1`, for which the result with MIA PaCa-2 [2] was inactive.

Consider `COC(=O)c1nc(CCc2ccc3ccc4cccc5ccc2c3c45)n(COCCOC(C)=O)n1`, for which the result in the test on MIA PaCa-2 [2] was inactive.

On to `COC(=O)c1nc(-c2cn(Cc3ccc4ccc5cccc6ccc3c4c56)nn2)n(COCCOC(C)=O)n1`, for which the outcome in the test on MIA PaCa-2 [3], in the test with Dendritic cell [4], in the test with PANC-1 [7], in the test with Dendritic cell [9], with Capan-2 [12] and with PC-3 [13] was Active. The result in the test on MCF7 [14], with Dendritic cell [16], in the test on HeLa [23] and with MIA PaCa-2 [2] was Active. Moreover, the Activity result was “Dose-dependent effect” in test [5]; 22.44% in the test with MIA PaCa-2 [6]; 0.41% in the test on MIA PaCa-2 [8]; “Dose-dependent effect” in the test with PANC-1 [11]; 28.48% in the test on MIA PaCa-2 [15]; “Dose-dependent effect” with Capan-2 [17]. The Activity entry with MIA PaCa-2 [1] is “Dose-dependent effect”; in the test on MIA PaCa-2 [18] it was 36.9%; with MCF7 [19], “Dose-dependent effect”; with HeLa [21], “Dose-dependent effect”; in the test on PC-3 [22] it was “Dose-dependent effect”. In the test with Dendritic cell [10], the result was inactive. The half-maximal inhibitory concentration (IC50) in the test on PANC-1 [11] (PANC-1, 48 h) was ≤ 10 µM; with Capan-2 [17] (Capan-2, 48 h), ≤ 10 µM; in the test with MIA PaCa-2 [1] (MIA PaCa-2, 48 h), ≤ 10 µM; with MCF7 [19] (MCF7, 48 h) it was ≤ 10 µM; in the test with HeLa [21], ≤ 10 µM; in the test with PC-3 [22] (PC-3, 48 h), ≤ 10 µM. For the same compound, the “fold change (FC)” value in the test on MIA PaCa-2 [20] is on record as 15.

In the case of `Nc1ccn([C@@H]2O[C@H](CO)[C@@H](O)C2(F)F)c(=O)n1` [GEMCITABINE], the result with MIA PaCa-2 [3] and with MIA PaCa-2 [20] was Active. The Activity in the test on MIA PaCa-2 [6] amounted to 0.86%; in the test with MIA PaCa-2 [8], 0.35%; in the test on MIA PaCa-2 [15], 10.47%; in the test on MIA PaCa-2 [18] it was 7.9%.

`COC(=O)c1nc(Nc2ccc3ccc4cccc5ccc2c3c45)n(COCCOC(C)=O)n1`: in the test on MIA PaCa-2 [2], the result was inactive.

For the compound `NC(=O)c1nc(-c2cn(Cc3ccc4ccc5cccc6ccc3c4c56)nn2)n(COCCO)n1`, in the test on MIA PaCa-2 [1], the result was Active.

Turning to `COC(=O)c1nc(-c2cn(Cc3ccc4ccccc4c3)nn2)n(COCCOC(C)=O)n1`, the result with MIA PaCa-2 [2] was inactive.

Turning to `COC(=O)c1nc(-c2cn(Cc3ccccc3)nn2)n(COCCOC(C)=O)n1`, the outcome in the test with MIA PaCa-2 [2] was inactive.

As for `COC(=O)c1nc(-c2cn(Cc3ccc4ccc5cccc6ccc3c4c56)nn2)nn1COCCOC(C)=O`, in the test on MIA PaCa-2 [2], the result was inactive.

For the compound `COC(=O)c1nc(-c2cn(-c3ccc4ccc5cccc6ccc3c4c56)nn2)n(COCCOC(C)=O)n1`, the result with MIA PaCa-2 [2] was inactive.

Consider `COC(=O)c1nc(-c2cn(Cc3ccc4cc5ccccc5cc4c3)nn2)n(COCCOC(C)=O)n1`, for which, in the test with MIA PaCa-2 [2], the result was inactive.
